bIAP inhibitor – intestinal alkaline phosphatase (bovine) inhibition; purified bovine IAP, CDP-star luminescence, 30 min; 190,000 tested, under 10 active; inhibition, % at 20 µM;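 active = over 50% inhibition of intestinal alkaline phosphatase at 20 µM in the single-dose screen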
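System: Purified bovine intestinal alkaline phosphatase (IAP) enzyme | Input: IAP diluted 1/65,000,000 in the well | Also added: CDP-star chemiluminescent phosphatase substrate, 30 µM final | Dosing: 20 µM single dose | Times: Enzyme reaction for 30 min at room temperature | Detection: Luminescence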
hIAP inh – blocks human intestinal alkaline phosphatase. P09923. 0.12% of 330,000 active. purified IAP, CDP-Star luminescence, 30 min. inhibition, % at 10 µM. AID 2544;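 active = inhibition reaching a set limit with compound at 10 µM in the primary screen, cut at about 35% in these data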;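 note: plate controls were DMSO wells with enzyme for no effect and no-enzyme buffer wells for full effect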
Target sequence (P09923 whole entry, looked up): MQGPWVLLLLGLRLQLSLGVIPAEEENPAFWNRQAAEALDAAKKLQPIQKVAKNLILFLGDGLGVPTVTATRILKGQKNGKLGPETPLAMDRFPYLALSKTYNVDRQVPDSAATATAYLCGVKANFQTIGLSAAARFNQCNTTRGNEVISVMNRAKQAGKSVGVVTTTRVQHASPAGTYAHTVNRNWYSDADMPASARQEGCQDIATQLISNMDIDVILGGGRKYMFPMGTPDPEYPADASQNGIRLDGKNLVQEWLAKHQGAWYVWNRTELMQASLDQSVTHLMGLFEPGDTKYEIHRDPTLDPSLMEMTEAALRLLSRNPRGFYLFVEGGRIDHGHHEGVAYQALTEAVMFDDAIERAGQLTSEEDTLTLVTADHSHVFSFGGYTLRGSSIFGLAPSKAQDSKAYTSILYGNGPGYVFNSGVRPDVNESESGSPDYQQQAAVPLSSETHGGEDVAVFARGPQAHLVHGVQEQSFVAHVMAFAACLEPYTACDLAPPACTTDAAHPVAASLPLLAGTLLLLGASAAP
bIAP act – intestinal alkaline phosphatase (bovine) activation | purified bovine IAP, CDP-star luminescence, 30 min; hits give high values; fold of DMSO-control signal, blank-subtracted | activation factor at 20 µM | 0.17% of 200,000 active | AID 1016;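 active = activation factor of 2 or more at 20 µM, a signal rise over negative controls twice the positive control's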
hIAP act – human IAP activation; P09923; purified human IAP, CDP-Star luminescence, 30 min; hits give high values; 1 = vehicle-only enzyme, 0 = enzyme-free background; AID 2524; 0.16% of 330,000 active; activation factor at 10 µM;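 active = activation factor of the enzyme at least 2-fold when tested at 20 µM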
mIAP block – mouse IAP inhibition | inhibition, % at 10 µM | 0.2% of 330,000 active | purified mouse IAP, CDP-Star luminescence, 30 min | AID 2806;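 active = inhibition of at least 40% at 10 µM in the primary screen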;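 note: plate controls were DMSO with enzyme for no effect and no enzyme wells for full effect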
mIAP act – increases mouse intestinal alkaline phosphatase activity. 0.24% of 330,000 active. muIAP, CDP-Star luminescence, 30 min; hits give high values; 1 = vehicle-only enzyme signal, 0 = enzyme-free wells. activation factor at 10 µM;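 active = activation factor of at least 2 at 20 µM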
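System: Mouse IAP enzyme | Also added: CDP-Star substrate | Dosing: Compounds dispensed in DMSO | Schedule: 30 min enzyme-substrate-compound incubation at room temperature | Technique: Chemiluminescence readout | Control set: DMSO-only wells and no-enzyme negative control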
mIAP inh conf – mouse IAP inhibition confirmation | shares compounds with mIAP block | purified mouse IAP, CDP-Star luminescence, 30 min | inhibition, % at 10 µM | 4.7% of 11,000 active;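 active = inhibition of at least 40% at 10 µM in either of the two replicates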;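 note: plate controls were DMSO wells with enzyme for no effect and buffer wells lacking enzyme for full effect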
Starred values were filed as active, the others as inactive; i = inactive; . = not tested or not shown. Shown are actives, neighbours in structure and some others; about 0.77% of the full set was active somewhere.

SMILES	bIAP inhibitor	hIAP inh	bIAP act	hIAP act	mIAP block	mIAP act	mIAP inh conf
COCCCNC(=O)CN1C(=O)COc2ccc(S(=O)(=O)N3CC(C)CC(C)C3)cc21 (stereo not given)	.	-8.7	.	1.09	-2.7	1.03	.
CNS(=O)(=O)c1cccc(C(=O)OCC(=O)Nc2ccc(Cl)cc2F)c1	.	-3.2	.	1.03	-6.9	1.07	.
Cc1ccc(C(C)C)c(OCCNCc2ccccc2)c1	.	9.4	.	0.906	12.0	0.88	.
COc1ccc(NC(=O)NC23CC4(C)CC(C)(CC(C)(C4)C2)C3)cc1	0.4	-30.1	1	1.3	-207.4	3.07*	-108.0
CC(C)OC(=O)/C(C#N)=C/c1ccc(-c2ccc(SC(F)F)cc2)o1	-0.1	-4.0	1	1.04	13.4	0.866	.
CCCCC(=O)c1ccc(O)cc1	11.7	4.0	0.9	0.96	6.0	0.94	.
COc1ccccc1NS(=O)(=O)c1cc(NC(=O)Nc2cccc(C)c2)ccc1N1CCCCC1	8.5	-23.5	0.9	1.24	-456.9	5.57*	-278.3
Nc1ccncc1N	.	-21.0	.	1.21	71.5*	0.285	74.9*
CN(N=Nc1ccc([N+](=O)[O-])cc1)c1ccccc1	6.1	15.2	0.9	0.848	19.4	0.806	.
Cc1nn(Cc2c(Cl)cccc2Cl)c(C)c1NC(=O)c1cn(-c2ccccc2)nc1-c1ccccc1	-27.1	-10.7	1.3	1.11	-146.5	2.46*	-73.8
O=C1CC(c2ccc(O)c(O)c2)Oc2c1ccc(O)c2O (stereo not given)	.	27.6	.	0.724	77.9*	0.221	80.9*
COc1cc(CNc2ncnc3c2[nH]c2ccc(C)cc23)cc(OC)c1	.	-69.0	.	1.69	-211.6	3.12*	-197.0
Cc1nonc1C(=O)N/N=C/c1ccc([N+](=O)[O-])o1	-27.5	-17.3	1.3	1.17	47.3*	0.527	59.7*
COc1ccc2c(c1)c1nnc(SCC(=O)N3CCCCC3C)nc1n2C (stereo not given)	4.7	.	1	.	.	.	.
N#Cc1c(SCC(=O)Nc2nc3ccc(Br)cc3s2)sc2c(O)cc(=O)[nH]c12	.	-2.0	.	1.02	41.4*	0.586	71.8*
CCc1cc2c(=O)c(-c3nc4ccccc4n3C)c(C)oc2c(CN2CCOCC2)c1O	-1.0	4.9	1	0.951	0.2	0.998	.
Cc1sc2ncnc(N3CCC(C(=O)NNC(=O)COc4ccccc4Cl)CC3)c2c1C	.	-36.4	.	1.36	2.1	0.979	.
Cc1ccc(S(=O)(=O)N2CCC(C)CC2)cc1	.	-16.2	.	1.16	-1.2	1.01	.
Cc1cc(C)cc(N2CC(O)=C(c3nc4ccccc4c(=O)[nH]3)C2=N)c1	-10.8	-43.6	1.1	1.44	4.7	0.953	.
O=C(c1cc2nc(C3CC3)cc(C(F)F)n2n1)N1CCOCC1	-1.7	-19.5	1	1.2	-4.4	1.04	.
COCCCNc1nc(N)c([N+](=O)[O-])c(N2CCCCCC2)n1	.	11.4	.	0.886	-12.5	1.12	.
Nc1nc(-c2ccco2)c(-c2ccco2)s1	22.2	24.8	0.8	0.752	67.3*	0.327	69.0*
Cc1ccc(/C=C2\SC(=S)N(CC3CCCO3)C2=O)o1 (stereo not given)	.	-19.1	.	1.19	16.7	0.833	.
Cc1cccc(-n2ncc3c(NCc4ccco4)ncnc32)c1	8.5	-1.9	0.9	1.02	-11.5	1.11	.
Cc1cc(C)cc(NC(=O)Nc2cc(S(=O)(=O)N(C)C)ccc2C)c1	.	-2.5	.	1.02	-387.8	4.88*	-243.4
SMILES	bIAP inhibitor	hIAP inh	bIAP act	hIAP act	mIAP block	mIAP act	mIAP inh conf
Cc1ccc(Cl)c2c1=NC(=O)C=2c1[nH]c(=S)[nH]c1O	.	24.3	0.1	0.757	46.0*	0.54	52.2*
COc1ccc(C(=O)COc2ccc3ccc(=O)oc3c2)cc1	.	-28.3	.	1.28	0.3	0.997	.
O=C(NCC1CC1)Nc1ccc(Cl)cc1	.	-8.8	.	1.09	-8.7	1.09	.
C#CCOCCOCCOCCNc1nc(N2CCN(C(=O)CCCCCCCCCCNC(=O)[C@H]([C@@H](C)CC)n3cc(CCCCCN)nn3)CC2)nc(N2CCN(C(=O)CCCCCCCCCCNC(=O)[C@@H]([C@H](C)O)n3cc(C)nn3)CC2)n1	.	-2.4	.	1.02	-113.2	2.13*	-310.1
COc1ccc(NC(=O)CCNS(=O)(=O)c2ccc3[nH]c(=O)oc3c2)cc1Cl	.	13.1	.	0.869	44.5*	0.555	64.7*
Cc1cc(C)c(O)c(-c2cc(C(=O)NCCc3ccc(S(N)(=O)=O)cc3)[nH]n2)c1	.	-71.6	.	1.72	24.8	0.752	.
Cc1nnc(NC(=O)Nc2cccc(Cl)c2)s1	5.7	-12.8	0.9	1.13	1.8	0.982	.
CN1CCN(NC(=O)c2cn(-c3ccccc3)nc2-c2cccc(Br)c2)CC1	-15.1	9.9	1.2	0.901	-16.0	1.16	.
Oc1ccc(-c2csc(Nc3ccccn3)n2)cc1O	.	-0.6	.	1.01	61.9*	0.381	76.6*
CCc1cccc(NC(=O)CCNS(=O)(=O)c2ccc3[nH]c(=O)oc3c2)c1	.	13.1	.	0.869	19.3	0.807	.
CC(C)(C)c1ccc(C(=O)Nc2ncn[nH]2)cc1	-20.7	-57.3	1.2	1.57	-7.1	1.07	.
CCOc1ccc(NC(=O)Nc2cc(OCC(F)(F)F)cc(OCC(F)(F)F)c2)cc1	29.8	1.7	0.7	0.983	-204.4	3.04*	-108.5
O=C(CN1CCN(c2ccccc2F)CC1)c1ccc(O)c(O)c1	.	14.8	.	0.852	45.3*	0.547	50.6*
O=[N+]([O-])c1c(NCc2ccco2)ccc2nonc12	.	14.4	.	0.856	41.3*	0.587	51.1*
CC(C)(C)c1ccc(O)c(N=Cc2cc3c(cc2[N+](=O)[O-])OCO3)c1	.	7.2	.	0.928	41.8*	0.582	49.2*
O=C(CNC(=S)N(CCCN1CCOCC1)Cc1cccs1)NCCN1CCOCC1	14.9	7.0	0.9	0.93	-1.6	1.02	.
Cc1cc(C)c(S(=O)(=O)Nc2ccc(O)cc2)cc1C	13.4	-7.0	0.9	1.07	1.1	0.989	.
O=C(O)CNS(=O)(=O)c1ccc2c3c(cccc13)C(=O)N2	.	-9.9	.	1.1	47.6*	0.524	49.2*
CC1CCCCC12NC(=O)N(CC(=O)Nc1ccc(S(=O)(=O)N3CCOCC3)cc1)C2=O (stereo not given)	31.4	11.3	0.7	0.887	3.3	0.967	.
COC(=O)CNC(=O)C12CC3CC(C1)CC(c1ccc(C)cc1)(C3)C2	-2.5	19.3	1	0.807	-1.9	1.02	.
Oc1ccc(/C=N/Nc2cc(N3CCCC3)nc(N3CCCC3)n2)cc1O	-3.1	-0.1	1	1	67.8*	0.322	76.5*
O=C(CCc1ccccc1)Nc1ccnn1C1CCN(C/C=C/c2ccccc2)CC1	.	-89.0	.	1.89	-53.0	1.53	.
O=C(O)/C=C\c1cc2c(cc1[N+](=O)[O-])OCO2	.	-15.9	.	1.16	41.5*	0.585	45.4*
O=C(/C=C\c1ccco1)NC(=S)Nc1ccccc1O	.	-12.1	.	1.12	58.6*	0.414	71.8*

Compound activity: PubChem BioAssay, Sanford-Burnham Center for Chemical Genomics
